Measured values: ChEMBL document CHEMBL1129508, “Betulinic acid derivatives: a new class of specific inhibitors of human immunodeficiency virus type 1 entry” (J Med Chem, 1996)

Experiments:
CCRF-CEM [1] = test: (§1) Inhibitory activity against the HIV-1 in CEM cells; assay type: functional, cell-based; conditions: Homo sapiens
Summary of the method: (§2)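 HIV-1-induced cytopathicity in CEM 4 or MT-4 cell cultures was assessed by counting viable cells after MTT (3-(4,5-dimethylthiazol-2-yl)-2,5-diphenyltetrazolium bromide) staining. IC50 is the concentration that inhibits cytopathicity by 50%. For routine testing, the highest concentration was generally 3 µM, because solubility was limited above 10 µM.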

[2] = tested on: Human immunodeficiency virus 1; test: Inhibitory activity tested against the HIV-1 in MT-4 cells; assay type: functional, organism-based; conditions: Human immunodeficiency virus 1, MT4; summary of the method: as §2
CCRF-CEM [3] = test: Inhibitory activity against the HIV-1 in CEM cells; NA= Not active; assay type: functional, cell-based, Homo sapiens
Summary of the method: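 HIV-1-induced cytopathicity assay in CEM 4 cells. Viable cells were counted after MTT (3-(4,5-dimethylthiazol-2-yl)-2,5-diphenyltetrazolium bromide) staining. IC50 is the concentration that inhibits viral cytopathicity by 50%. For routine testing the top concentration was generally 3 µM, because solubility was limited above 10 µM.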

CCRF-CEM [4] = test: Inhibitory activity against the HIV-1 in CEM cells at 1 uM concentration; assay type: functional; conditions: Homo sapiens
MT4 = test: Inhibitory activity against the HIV-1 in MT-4 cells; assay type: functional, cell-based; conditions: Homo sapiens; summary of the method: as §2
CCRF-CEM [5] = test: Inhibitory Activity against the HIV-1 in CEM cells; assay type: functional, Homo sapiens; summary of the method: as §2
[6] = tested on: Human immunodeficiency virus 1; test: Inhibitory activity tested against the HIV-1 in CEM cells; assay type: functional, organism-based; conditions: Human immunodeficiency virus 1, CCRF-CEM; summary of the method: as §2
CCRF-CEM [7] = test: as §1; assay type: functional, Homo sapiens; summary of the method: as §2

Row | Compound | IC50 (CCRF-CEM [1]) | IC50 [2] | IC50 [6] | also measured
1 | C=C(C)[C@@H]1CC[C@]2(C(=O)NCCCCCCC(=O)O)CC[C@]3(C)[C@H](CC[C@@H]4[C@@]5(C)CC[C@H](O)C(C)(C)[C@@H]5CC[C@]43C)[C@@H]12 | 12 µM | 4.3 µM |  | 
2 | C=C(C)[C@@H]1CC[C@]2(C(=O)NCCCCCCC(=O)NCCC(=O)O)CC[C@]3(C)[C@H](CCC4[C@@]5(C)CC[C@H](O)C(C)(C)[C@@H]5CC[C@]43C)[C@@H]12 (some centres not stated) | 4.5 µM |  |  | 
3 | C=C(C)[C@@H]1CC[C@]2(C(=O)NCCCC(=O)O)CC[C@]3(C)[C@H](CCC4[C@@]5(C)CC[C@H](O)C(C)(C)[C@@H]5CC[C@]43C)[C@@H]12 (some centres not stated) |  |  |  | IC50 (CCRF-CEM [3]): Not Active
4 | C=C(C)[C@@H]1CC[C@]2(C(=O)NCCCCC(=O)O)CC[C@]3(C)[C@H](CC[C@@H]4[C@@]5(C)CC[C@H](O)C(C)(C)[C@@H]5CC[C@]43C)[C@@H]12 |  |  |  | inhibition at 1 µM (CCRF-CEM [4]): 46%
5 | C=C(C)[C@@H]1CC[C@]2(C(=O)NCCCCCC(=O)O)CC[C@]3(C)[C@H](CC[C@@H]4[C@@]5(C)CC[C@H](O)C(C)(C)[C@@H]5CC[C@]43C)[C@@H]12 | 2.3 µM |  |  | IC50 (MT4): 2.4 µM
6 | C=C(C)[C@@H]1CC[C@]2(C(=O)NCCCC(=O)NCCCCCC(=O)O)CC[C@]3(C)[C@H](CCC4[C@@]5(C)CC[C@H](O)C(C)(C)[C@@H]5CC[C@]43C)[C@@H]12 (some centres not stated) | 5.5 µM |  |  | 
7 | C=C(C)[C@@H]1CC[C@]2(C(=O)NCC(=O)NCCCCCCCC(=O)O)CC[C@]3(C)[C@H](CCC4[C@@]5(C)CC[C@H](O)C(C)(C)[C@@H]5CC[C@]43C)[C@@H]12 (some centres not stated) |  |  |  | Inhibition (CCRF-CEM [5]): 30%
8 | C=C(C)[C@@H]1CC[C@]2(C(=O)NCCC(=O)O)CC[C@]3(C)[C@H](CC[C@@H]4[C@@]5(C)CC[C@H](O)C(C)(C)[C@@H]5CC[C@]43C)[C@@H]12 |  |  |  | IC50 (CCRF-CEM [3]): Not Active
9 | C=C(C)[C@@H]1CC[C@]2(C(=O)NCCCCCCCC(=O)NCC(=O)O)CC[C@]3(C)[C@H](CC[C@@H]4[C@@]5(C)CC[C@H](O)C(C)(C)[C@@H]5CC[C@]43C)[C@@H]12 |  | 0.156 µM | 0.15 µM | 
10 | C=C(C)[C@@H]1CC[C@]2(C(=O)NCCCCCCCNC(=O)c3cccc(C(=O)O)c3)CC[C@]3(C)[C@H](CCC4[C@@]5(C)CC[C@H](O)C(C)(C)[C@@H]5CC[C@]43C)[C@@H]12 (some centres not stated) |  | 0.04 µM | 0.105 µM | 
11 | C=C(C)[C@@H]1CC[C@]2(C(=O)NCCCCCCCC(=O)NCCC(=O)O)CC[C@]3(C)[C@H](CCC4[C@@]5(C)CC[C@H](O)C(C)(C)[C@@H]5CC[C@]43C)[C@@H]12 (some centres not stated) |  | 0.094 µM | 0.1 µM | 
12 | C=C(C)[C@@H]1CC[C@]2(C(=O)NCCCCCC(=O)NCCCC(=O)O)CC[C@]3(C)[C@H](CCC4[C@@]5(C)CC[C@H](O)C(C)(C)[C@@H]5CC[C@]43C)[C@@H]12 (some centres not stated) | 3 µM |  |  | 
13 | C=C(C)[C@@H]1CC[C@]2(C(=O)NCCCCCCCC(=O)Nc3ccc(C(=O)O)cc3)CC[C@]3(C)[C@H](CCC4[C@@]5(C)CC[C@H](O)C(C)(C)[C@@H]5CC[C@]43C)[C@@H]12 (some centres not stated) |  | 0.026 µM | 0.07 µM | 
14 | Cc1ccnc2c1NC(=O)c1cccnc1N2C1CC1 [NEVIRAPINE] | 0.084 µM |  |  | 
15 | C=C(C)[C@@H]1CC[C@]2(C(=O)NCCCCCCCC(=O)N(C)CC(=O)O)CC[C@]3(C)[C@H](CCC4[C@@]5(C)CC[C@H](O)C(C)(C)[C@@H]5CC[C@]43C)[C@@H]12 (some centres not stated) |  | 0.333 µM | 0.25 µM | 
16 | C=C(C)[C@@H]1CC[C@]2(C(=O)NCCCCCCCCCC(=O)O)CC[C@]3(C)[C@H](CCC4[C@@]5(C)CC[C@H](O)C(C)(C)[C@@H]5CC[C@]43C)[C@@H]12 (some centres not stated) |  | 0.42 µM | 0.6 µM | 
17 | C=C(C)[C@@H]1CC[C@]2(C(=O)NCCCCCCCCCCCCC(=O)O)CC[C@]3(C)[C@H](CCC4[C@@]5(C)CC[C@H](O)C(C)(C)[C@@H]5CC[C@]43C)[C@@H]12 (some centres not stated) |  |  |  | Inhibition (CCRF-CEM [5]): 35%
18 | C=C(C)[C@@H]1CC[C@]2(C(=O)NCCCCCCCC(=O)N[C@@H](CC(C)C)[C@@H](O)CC(=O)O)CC[C@]3(C)[C@H](CCC4[C@@]5(C)CC[C@H](O)C(C)(C)[C@@H]5CC[C@]43C)[C@@H]12 (some centres not stated) |  | 0.04 µM | 0.05 µM | 
19 | C=C(C)[C@@H]1CC[C@]2(C(=O)NCC(=O)O)CC[C@]3(C)[C@H](CCC4[C@@]5(C)CC[C@H](O)C(C)(C)[C@@H]5CC[C@]43C)[C@@H]12 (some centres not stated) |  |  |  | IC50 (CCRF-CEM [3]): Not Active
20 | C=C(C)[C@@H]1CC[C@]2(C(=O)NCCCCC(=O)NCCCCC(=O)O)CC[C@]3(C)[C@H](CCC4[C@@]5(C)CC[C@H](O)C(C)(C)[C@@H]5CC[C@]43C)[C@@H]12 (some centres not stated) | 4.5 µM |  |  | 
21 | C=C(C)[C@@H]1CC[C@]2(C(=O)NCCC(=O)NCCCCCCC(=O)O)CC[C@]3(C)[C@H](CCC4[C@@]5(C)CC[C@H](O)C(C)(C)[C@@H]5CC[C@]43C)[C@@H]12 (some centres not stated) |  |  |  | Inhibition (CCRF-CEM [7]): 20%
22 | C=C(C)[C@@H]1CC[C@]2(C(=O)NCCCCCCCC(=O)NC(C)(C)C(=O)O)CC[C@]3(C)[C@H](CCC4[C@@]5(C)CC[C@H](O)C(C)(C)[C@@H]5CC[C@]43C)[C@@H]12 (some centres not stated) |  | 0.089 µM | 0.133 µM | 
